# Measurements pooled from the literature.
# Lines come from different studies, so protocols differ.
# Effect on: cell growth or viability
Compound,cell line,method,tested at,time,quantity,result
CCOC(=O)n1ccn(C)c1=S,GISTT1,resazurin,,72 h,IC50,< 70 nM
COc1cc2c(cc1O)CCN(Cc1cc(Cl)c(OC)c(OC)c1)C2,CNSSF-539,SRB,,,GI50,365 nM
Cc1cc2c(cc1N1C(=O)c3cccc4c(CCCO)ccc(c34)C1=O)n(C)c(=O)n2C (racemic),MDA-MB-453,resazurin,,,GI50,> 10000 nM
CC(C)C[C@H](NC(=O)[C@H](Cc1ccccc1)NC(=O)c1cnccn1)B(O)O,GISTT1,,,72 h,IC50,6 nM
CN1C(=O)c2ccccc2CCC(=O)c2ccccc21,L6,,,,IC50,> 380000 nM
Nc1nc(Cl)nc2c1ncn2[C@H]1C[C@H](O)[C@@H](CO)O1,GISTT1,resazurin,,72 h,IC50,> 1000 nM
COc1cc2c(cc1O)CCN(Cc1cc(Br)c(OC)c(OC)c1)C2,CNSSF-539,SRB,,,GI50,177 nM
N#Cc1ccc2c(c1)C(=O)CCc1ccccc1C(=O)N2,L6,,,,IC50,160000 nM
CC[C@@]1(O)C(=O)OCc2c1cc1n(c2=O)Cc2cc3ccccc3nc2-1,CNSSF-539,SRB,,48 h,GI50,10 nM
O=C1Nc2cc(F)cc(F)c2C(=O)CCc2ccccc21,L6,,,,IC50,86000 nM
COc1cc2c(cc1OS(N)(=O)=O)CCN(Cc1cc(Cl)c(OC)c(OC)c1)C2,CNSSF-539,SRB,,,GI50,19 nM
N#Cc1ccc2c(c1)CCC(=O)c1ccccc1NC2=O,L6,,,,IC50,150000 nM
CC(=O)Nc1cccc(-n2c(=O)n(C3CC3)c(=O)c3c(Nc4ccc(I)cc4F)n(C)c(=O)c(C)c32)c1,SW1417,resazurin,780 pM,72 h,viability,99.6%
